Assay: Toxicity liver stage against HepG2, at 10uM
Format: cell-based
Design: test concentration 10 uM, cell line HepG2-A16-CD81EGFP
Conditions: human, HepG2-A16-CD81EGFP cells; read-out: INHIBITION
Method in brief: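 Uninfected HepG2-A16-CD81EGFP cells, 3 × 10^3 per well, 1536-well, plated on prespotted compound at 10 μM final, parasite-free screening media added to match infected plates; puromycin 10 μM positive, DMSO 0.5% negative; run in parallel with 48 h PbLuc assay at 37 °C, 5% CO2; viability by CellTiter-Glo luminescence, normalized to controls.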

SMILES	cytotoxicity at 10 µM
O=C(Nc1ccc(Cl)cc1C(=O)NCCN1CCOCC1)c1ccco1	-4.62%
Cc1cccc(N2CCN(Cc3nc(CC4CC4)no3)CC2)n1	-10.1%
Cc1ccc2nc3n(c2c1)[C@@H](CNC(=O)c1ccncc1)COC3	-3.61%
CC(C)NC(=O)c1nc(COc2ccc3c(c2)OCO3)no1	-1.11%
Cc1cccc(NC(=O)C2(n3cnnn3)CCCCC2)n1	-1.05%
CCC(CNC(C)=O)(OC)c1ccccc1 (centres undefined)	1.97%
CCC1=N[C@@]2(CC[C@@H]3CN(S(=O)(=O)CC)C[C@@H]32)C(=O)N1CCOC	-0.211%
CSc1nc2cc(C)n(CC(=O)N3CCCC3)c2c(=O)n1CC(C)C	3.64%
CCCn1[nH]c(CNc2ccccc2)nc1=O	9.98%
NC(=O)C1CCN(C(=O)CCn2ccc3ccc(F)cc32)CC1	-6.83%
COCCNC(=O)c1cc2c(s1)CCN2C(=O)c1ccccc1	-12.9%
CCn1ccc(CNC(=O)c2cc(OC)cc(OC)c2)n1	8.66%
CN(C)C(=O)CN1CCCC(c2nccnc2-c2cccc(Cl)c2)C1 (centres undefined)	4.21%
Cc1nc2cc(C3CCOCC3)nn2c(NCC2COCCO2)c1C (centres undefined)	0.135%
Cc1noc(C)c1-c1cccc(C2CCN(S(=O)(=O)N(C)C)CC2)n1	8.18%
Cc1cnc(-c2nc(C3CCN(Cc4ccccc4Cl)CC3)no2)cn1	-5.85%
Cc1csc2c(C3CCN(C(=O)Cn4cncn4)CC3)nc(C)n12	6.28%
CC(=O)N1CCCCC[C@@H]2[C@@H]1[C@H](c1cccc(F)c1)CN2CCC(N)=O	-1.08%
COc1ccc(C2CNCCN2C(=O)c2nccc3ccccc23)cc1 (centres undefined)	4.1%
COC(=O)[C@H]1CN(C(=O)c2cscn2)C[C@@H]1c1ccc(F)cc1	-26.3%
Cc1cc(CN2CCC(C3Nc4ccccc4S(=O)(=O)N3)CC2)oc1C (centres undefined)	4.22%
Cn1nc(C2CN(C(=O)c3cccnc3)C2)c2nccnc21	-21.7%

SMILES	cytotoxicity at 10 µM
O=C(CCc1ccccc1)N1CCCC(c2n[nH]c3nccnc23)C1 (centres undefined)	20.9%
O=C(c1ccncc1)N1CCC(O)(Cn2ccc3ccncc32)CC1	1.93%
NC(=O)C1(c2cnccn2)CCCN1Cc1cc2ccccc2o1 (centres undefined)	-1.19%
COc1ccccc1-c1nc(C(=O)N2CCOCC2)n2ccncc12	11.9%
CS(=O)(=O)N1CC2(CCN(C3CCCCC3)CC2)Cc2ccccc21	4.92%
COc1ccc(SC(C)C(=O)N2CCC(O)CC2)cc1 (centres undefined)	0.887%
Cc1ccc(C(C)NC(=O)CCc2cnn(C)c2)cc1F (centres undefined)	-0.348%
CC(C)C1CCC(N2CCN(CCS(C)(=O)=O)CC2)CC1 (centres undefined)	7.23%
CC1CCCCN1C(=O)c1ccc2c(c1)OCCCO2 (centres undefined)	9.62%
CNS(=O)(=O)c1cccc(C(C)NCc2ccncc2)c1 (centres undefined)	-2.53%
O=C(O)c1ccn(-c2ccccc2NS(=O)(=O)c2cccc(Cl)c2F)n1	-3.36%
Cc1ccc(C2COCCN2C(=O)c2cccc(N(C)C)c2)o1 (centres undefined)	8.99%
Cc1ccn(-c2ccccc2NCc2cccnc2)n1	0.508%
Cc1cc(C)n(C2CN(CC(=O)N(C)Cc3cnn(C)c3)C2)n1	-5.85%
NC(=O)C(CNC(=O)Cc1ccsc1)Cc1ccc(F)cc1 (centres undefined)	9.21%
Cn1cc(CCNC(=O)N2CCCC(Cc3nccn3C)C2)cn1 (centres undefined)	-4.52%
Cc1cc(C)c(CNC(=O)C2COc3ccccc3C2)c(=O)[nH]1 (centres undefined)	-0.102%
CNC(=O)CN1CCC(OCC2CCCO2)CC1 (centres undefined)	1.99%
CN(CCCc1cc(-c2ccc(F)cc2)n[nH]1)C(=O)CCn1cncn1	-137%
CC1CCN(C(=O)CN2CCC(c3n[nH]c(C4CC4)n3)CC2)CC1	-0.297%
CC(C)CN1Cc2cccc(NC(=O)Cc3ccon3)c2C1	4.86%
CS(=O)(=O)CCOCCNc1cncc(Br)c1	1.83%

SMILES	cytotoxicity at 10 µM
Cc1cc(CC(=O)NC2CCCN(Cc3ccccc3)C2=O)n[nH]1 (centres undefined)	3.5%
O=C(N1CCC(O)(C(F)(F)F)C1)C1(c2ccc(Cl)cc2)CC1 (centres undefined)	9.64%
CCc1nc(CN2CCN(C(=O)COCc3ccccc3)CC2)no1	2.41%
Cn1cnc(S(=O)(=O)N2CCN(Cc3ccco3)CC2)c1Cl	-3.85%
COC[C@@]12CCC[C@@H]1CN(C(=O)COC1CCCC1)C2	4.35%
CO[C@H]1CC[C@H]2[C@H]1OCCN2C(=O)CC1=CCCCC1	5.28%
O=C(CC(F)(F)F)N1CCc2onc(Cn3cccn3)c2C1	0.635%
CS(=O)(=O)N[C@@H]1CCO[C@]2(CCN(C(=O)c3cnccn3)C2)C1	1.98%
O=C(c1cscn1)N1CCN2C[C@H](OCc3cccnc3)C[C@H]2C1	-7.62%
O=C(c1cn(CCN2CCCCC2)nn1)N1CCCCO1	-4.55%
COc1ccc(/C=C/CN2CCCC3(C2)CN(C)C(=O)O3)cc1 (centres undefined)	-2.67%
CCCN1CCN(C(=O)c2ccc3nc(C)oc3c2)[C@H]2CS(=O)(=O)C[C@H]21	-23.2%
CCC[C@@H]1CN(C(=O)c2c(F)ccc(OC)c2F)C[C@H]1C(=O)O	0.542%
CN1CCC(N(CCc2ccccc2)C(=O)c2cc[nH]c2)CC1	-1.14%
Cc1ccc(CN(C)C(=O)C(C)n2ccnc2C(C)C)o1 (centres undefined)	5.99%
Cc1ncc(C)c(N2Cc3cnn(Cc4ccc(F)cc4)c3C2)n1	3.3%
CCCc1nnc2sc(C3CCS(=O)(=O)CC3)nn12	1.4%
O=c1cc(N2CCNCC2)cnn1CCc1ccc(F)cc1	-8.76%
Cc1cccc(-n2nc(CC(C)C)nc2CCn2ccc(=O)[nH]c2=O)c1	-3.7%
CCS(=O)(=O)N1CC[C@@H]2[C@@H](CCC(=O)N2CCc2ccccc2)C1	0.86%
Cc1cccc(-n2nc(CC(C)C)nc2CCCC(N)=O)c1	3.4%
COc1ccc([C@@H]2CN(Cc3ccncc3)C[C@H]2N(C)C)cc1	-2.52%

SMILES	cytotoxicity at 10 µM
OC(CNc1ccncn1)CN1CCCCCC1 (centres undefined)	-0.271%
Cc1cc(C)c2[nH]c(CN3CCCC(N4CCOCC4)C3)cc(=O)c2c1 (centres undefined)	-1.78%
COc1ccc(-c2noc(Cn3cc4c(n3)CCC4)n2)c(OC)c1OC	4.7%
CN(C)C(C(=O)N1CCSCC1)c1ccccc1F (centres undefined)	0.32%
Cc1nn(C)c2nc(N(Cc3ccccc3)CC3CCCO3)sc12 (centres undefined)	8.15%
COCCN1CCN(C(=O)c2ccc(COC)o2)[C@H]2CS(=O)(=O)C[C@H]21	-6.15%
N#Cc1cccc(N2CCOC3(CNCCOC3)C2)n1 (centres undefined)	2.61%
CC(C)c1nccc(CN2CCC(O)(CN3CCCCC3)C2)n1 (centres undefined)	-1.95%
CC(C)c1cc(N(C)Cc2cc(C3CC3)on2)n2nccc2n1	4.28%
CO[C@@]1(C)C[C@@H](O)C12CCN(C(=O)C1(c3ccccc3F)CC1)CC2	3.47%
CCC(NC(=O)C(C)(C)C)c1ccccc1C (centres undefined)	2.3%
NC1CCCN(C(=O)c2csc(-c3ccc(C(F)(F)F)cc3)n2)CC1 (centres undefined)	-15.1%
Cc1nc(N[C@H]2COC[C@@H]2N2CCCC2)c2cnn(C)c2n1	-1.42%
COc1ccc(C(C(=O)O)N2CCCN(C3CCCCC3)CC2)cn1 (centres undefined)	13.3%
CNCC(=O)N1CCCC(c2cccc(Nc3nc(C)cc(C)n3)n2)C1 (centres undefined)	-5.07%
Cc1cnccc1CN1C[C@@H](O)[C@H](Oc2cccc(F)c2)C1	2.21%
Cc1ccccc1-c1cncc(C2CCN(C(C)C)CC2)n1	1.2%
CC(NC(=O)NCCCn1cncn1)c1ccncc1 (centres undefined)	-15.9%
Cc1cccc(OCCN2CCN(Cc3cnn(CCO)c3)CC2)c1	-5.16%
O=C(O)c1ccc(F)c(S(=O)(=O)N2CCOc3ccccc32)c1	-4.28%
CC(C)n1ccnc1CN1CCCN(C(=O)c2ncccc2O)CC1	-3.45%
CC(C)Cc1noc(CN2CCN(S(C)(=O)=O)CC2)n1	5.51%

SMILES	cytotoxicity at 10 µM
CNS(=O)(=O)c1ccc(C(=O)NCCNc2ncccn2)cc1	-5.95%
Cc1nn(C)c(Cl)c1C1CCCN1C(=O)c1ccc2c(c1)OCO2 (centres undefined)	-2.9%
CC(C)c1noc(CCC(=O)NCC2CCS(=O)(=O)C2)n1 (centres undefined)	5.7%
CN(C)CC1CN(Cc2coc(-c3cccs3)n2)CCO1 (centres undefined)	4.48%
CNc1snc(C)c1C(=O)N1CCCC(n2nc(C)cc2C)C1 (centres undefined)	-2.74%
CC(C)(C)SCCCC(=O)N1CCC(Nc2cccnn2)CC1	-8.26%
CCn1cc(NC(=O)NCc2ccc3c(c2)OCCO3)cn1	-7.71%
CN1CCCc2cc(-c3cncn3CCNC3CCS(=O)(=O)C3)ccc21 (centres undefined)	-2.42%
Cc1ccc(-c2ccccc2CC2CNCCNC2=O)c(C)c1 (centres undefined)	-1.18%
Cc1ccc(C(CCNCCCN(C)C)C2CCOC(C)(C)C2)cc1 (centres undefined)	-3.32%
Cc1cccc(CN2CC[C@H]3OCC[C@@]3(C(=O)N3CCCO3)C2)n1	0.886%
O=C1COC2(CCN(Cc3nccs3)CC2)CN1CC1CC1	4.38%
Cn1cnc2c(N3CCCC3)nc(C3CCNCC3)cc21	-9.74%
O=C(NCC1CC1)[C@H]1C[C@H]2OCC[C@H]2N(CCc2ccccc2)C1	3.86%
c1cnc2c(c1)cc(C1CCOCC1)n2CCN1CCOCC1	0.487%
O=C(c1cnccn1)N1CCc2ncnc(-c3cccnc3)c2CC1	-3.8%
O=C1NC2(CCN(Cc3ccoc3)CC2)CC1c1ccncc1 (centres undefined)	6.05%
c1cnc(N2C[C@H]3CN(CC4CCOC4)C[C@H]3C2)nc1 (some centres undefined)	-5.09%
Cc1ccc2c(n1)N(Cc1cccnc1)CCN(C(=O)C1CCC1)C2	13.7%
CCc1ncnc2c1CCN(CCOC)CC2	5.19%
O=C(Nc1ccccc1)N1C[C@@H]2CC[C@H]1CN(Cc1ccccc1)C2	1.93%

From ChEMBL document CHEMBL4513216, “Probing the Open Global Health Chemical Diversity Library for Multistage-Active Starting Points for Next-Generation Antimalarials” (ACS Infect Dis, 2020)
